Laboratory results reported in ChEMBL document CHEMBL3085732, “Synthesis and pharmacological evaluation of aminothiazolomorphinans at the mu and kappa opioid receptors” (J Med Chem, 2013).
Active and inactive are the calls of the source.

Assays:
Rattus norvegicus [1] = assay: Toxicity in Sprague-Dawley rat assessed as suppression of intracranial self-stimulation reward function at 1 to 30 mg/kg, ip measured for 1 hr; format: organism-based; parameters: dose 1-30 mg/kg, route intraperitoneal; settings: in vivo
Summary of the method: (§1)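 Male Sprague-Dawley rats with lateral hypothalamic medial forebrain bundle electrodes were given test drug i.p. in increasing doses (n=6/cohort). One series was 0–4.0 mg/kg in 20% DMSO/water; the other was 1.0–30.0 mg/kg in 0.9% saline. ICSS thresholds and maximum response rates were measured over four 15-min rate-frequency trials after baseline. Results were expressed as 100 × post/pre-treatment.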

Rattus norvegicus [2] = assay: Reduction of reward potentiation effect of cocaine in ip dosed Sprague-Dawley rat assessed as blockade of cocaine-madiated reduction of intracranial self-stimulation threshold at 3 to 30 mg/kg administered for 15 mins prior to cocaine challenge measured 15 mins post dose and 1 hr post cocaine challenge; format: functional, organism-based
Summary of the method: (§2)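 Male Sprague-Dawley rats carried medial forebrain bundle electrodes and were trained by the rate-frequency method to stable thresholds (n=6/cohort). Baseline came from three 15-min functions. Test drug was given i.p. in increasing doses: 0, 0.5, 1.0, 2.0 mg/kg, or 0, 3.0, 10.0, 30.0 mg/kg. […] Data were expressed as 100 × post/pre.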

[3] = target: T1, Kappa-type opioid receptor (Homo sapiens, UniProt P41145); assay: Agonist activity at human kappa opioid receptor transfected in CHO cells assessed as stimulation of [35S]GTPgammaS binding after 60 mins by scintillation counting analysis; format: functional, cell-based
T1 sequence (P41145 whole entry): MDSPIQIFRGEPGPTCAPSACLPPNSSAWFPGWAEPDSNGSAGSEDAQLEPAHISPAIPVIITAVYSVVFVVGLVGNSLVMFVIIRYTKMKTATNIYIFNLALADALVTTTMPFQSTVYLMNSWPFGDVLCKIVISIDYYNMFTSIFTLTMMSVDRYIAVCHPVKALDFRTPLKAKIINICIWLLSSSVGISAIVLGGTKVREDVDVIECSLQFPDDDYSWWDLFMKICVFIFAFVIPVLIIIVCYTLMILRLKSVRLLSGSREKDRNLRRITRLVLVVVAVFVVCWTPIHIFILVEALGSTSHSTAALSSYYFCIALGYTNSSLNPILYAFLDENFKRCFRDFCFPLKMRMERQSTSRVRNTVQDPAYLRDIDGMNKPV
Summary of the method: (§3)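 Membranes from CHO cells stably expressing human KOR (15 μg protein/tube) or MOR (7.5 μg protein/tube) were incubated for 60 min at 30 °C with 12 compound concentrations, 3 μM GDP and […] [35S]GTPγS. Nonspecific binding used 10 μM GTPγS. Filtration, scintillation counting; % stimulation over basal. ≥3 experiments, triplicate.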

Mu-type opioid receptor [4] = target: T2, Mu-type opioid receptor (Homo sapiens, UniProt P35372); assay: Antagonist activity at human mu opioid receptor transfected in CHO cells assessed as inhibition of […] [35S]GTPgammaS binding after 60 mins by scintillation counting analysis relative to control; format: functional, cell-based
T2 sequence (P35372 whole entry): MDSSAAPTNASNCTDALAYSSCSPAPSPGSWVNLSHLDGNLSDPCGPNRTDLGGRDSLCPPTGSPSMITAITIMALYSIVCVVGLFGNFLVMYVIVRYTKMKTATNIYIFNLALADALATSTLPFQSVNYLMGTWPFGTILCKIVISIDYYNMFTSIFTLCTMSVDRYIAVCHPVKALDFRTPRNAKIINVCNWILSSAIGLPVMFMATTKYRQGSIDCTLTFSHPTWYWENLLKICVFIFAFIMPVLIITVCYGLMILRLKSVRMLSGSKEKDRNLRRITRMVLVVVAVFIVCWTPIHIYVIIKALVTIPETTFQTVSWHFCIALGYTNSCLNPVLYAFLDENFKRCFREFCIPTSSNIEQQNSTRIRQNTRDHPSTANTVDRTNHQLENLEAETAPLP

[5] = target: T1, Kappa-type opioid receptor; assay: Agonist activity at human kappa opioid receptor transfected in CHO cells assessed as stimulation of [35S]GTPgammaS binding after 60 mins by scintillation counting analysis relative to control; format: functional, cell-based; summary of the method: as §3
[6] = target: T1, Kappa-type opioid receptor; assay: Displacement of [3H]-U69593 from human kappa opioid receptor transfected in CHO cells after 60 mins; format: cell-based
Mu-type opioid receptor [7] = target: T2, Mu-type opioid receptor; assay: Displacement of [3H]-DAMGO from human mu opioid receptor transfected in CHO cells after 60 mins; format: cell-based
[8] = target: Delta-type opioid receptor (Homo sapiens, UniProt P41143); assay: Displacement of [3H]-naltrindole from human delta opioid receptor transfected in CHO cells after 3 hrs; format: cell-based
Delta-type opioid receptor, sequence (P41143 whole entry): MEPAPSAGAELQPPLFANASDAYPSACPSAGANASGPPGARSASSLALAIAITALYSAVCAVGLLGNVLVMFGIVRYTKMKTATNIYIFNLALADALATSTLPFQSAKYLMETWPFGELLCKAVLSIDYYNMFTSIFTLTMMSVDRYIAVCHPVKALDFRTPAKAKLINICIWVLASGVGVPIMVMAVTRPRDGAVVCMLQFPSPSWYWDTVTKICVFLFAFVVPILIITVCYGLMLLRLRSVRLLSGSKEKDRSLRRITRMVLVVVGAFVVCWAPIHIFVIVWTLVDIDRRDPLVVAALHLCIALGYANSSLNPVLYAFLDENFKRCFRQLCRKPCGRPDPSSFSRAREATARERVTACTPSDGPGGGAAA

Mu-type opioid receptor [9] = target: T2, Mu-type opioid receptor; assay: Agonist activity at human mu opioid receptor transfected in CHO cells assessed as stimulation of [35S]GTPgammaS binding after 60 mins by scintillation counting analysis relative to control; format: functional, cell-based; summary of the method: as §3
Mu-type opioid receptor [10] = target: T2, Mu-type opioid receptor; assay: Agonist activity at human mu opioid receptor transfected in CHO cells assessed as stimulation of [35S]GTPgammaS binding after 60 mins by scintillation counting analysis; format: functional, cell-based; summary of the method: as §3
Homo sapiens [11] = species on record: Homo sapiens; assay: Selectivity ratio of Ki for human delta opioid receptor to Ki for human kappa opioid receptor
Mu-type opioid receptor [12] = target: T2, Mu-type opioid receptor; assay: Antagonist activity at human mu opioid receptor transfected in CHO cells assessed as inhibition of DAMGO-induced [35S]GTPgammaS binding after 60 mins by scintillation counting analysis; format: functional, cell-based
Summary of the method: (§4)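 Membranes from CHO cells expressing human MOR (7.5 μg protein/tube) were incubated with test compound plus 200 nM DAMGO, 3 μM GDP and […] [35S]GTPγS. Incubation was 60 min at 30 °C in Tris/MgCl2/NaCl/EGTA buffer, pH 7.4. Bound label was measured by filtration and scintillation counting. At least 3 experiments, each in triplicate.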

Mu-type opioid receptor [13] = target: T2, Mu-type opioid receptor; assay: Antagonist activity at human mu opioid receptor transfected in CHO cells assessed as inhibition of DAMGO-induced [35S]GTPgammaS binding after 60 mins by scintillation counting analysis relative to control; format: functional, cell-based; summary of the method: as §4
Homo sapiens [14] = species on record: Homo sapiens; assay: Selectivity ratio of Ki for human mu opioid receptor to Ki for human kappa opioid receptor
Rattus norvegicus [15] = assay: Reduction of reward potentiation effect of cocaine in ip dosed Sprague-Dawley rat assessed as blockade of cocaine-madiated reduction of intracranial self-stimulation threshold administered for 15 mins prior to cocaine challenge measured 15 mins post dose and 1 hr post cocaine challenge; format: functional, organism-based; summary of the method: as §2
Rattus norvegicus [16] = assay: Toxicity in Sprague-Dawley rat assessed as suppression of intracranial self-stimulation reward function at 4 mg/kg, ip measured over 15 to 60 mins; format: organism-based; parameters: dose 4 mg/kg, route intraperitoneal; settings: in vivo; summary of the method: as §1
Rattus norvegicus [17] = assay: Toxicity in Sprague-Dawley rat assessed as suppression of intracranial self-stimulation reward function at 0.25 to 2 mg/kg, ip measured for 1 hr; format: organism-based; parameters: dose 0.25-2 mg/kg, route intraperitoneal; settings: in vivo; summary of the method: as §1

Row | SMILES | Activity (Rattus norvegicus [1]) | Activity (Rattus norvegicus [2]) | EC50 [3] [nM] | Imax (Mu-type opioid receptor [4]) | Emax [5] [%] | Ki [6] [nM] | Ki (Mu-type opioid receptor [7]) [nM] | Ki [8] [nM] | Emax (Mu-type opioid receptor [9]) [%] | EC50 (Mu-type opioid receptor [10]) [nM] | Ratio Ki (Homo sapiens [11]) | IC50 (Mu-type opioid receptor [12]) [nM] | Imax (Mu-type opioid receptor [13]) [%] | Ratio Ki (Homo sapiens [14]) | Activity (Rattus norvegicus [15]) | Activity (Rattus norvegicus [16]) | Activity (Rattus norvegicus [17])
1 | Nc1nc2c(s1)C[C@H]1[C@H]3Cc4ccc(O)cc4[C@@]1(CCN3CC1CC1)C2 | Non-toxic | inactive | 0.61 | 49% | 59 | – | – | – | – | – | – | – | – | – | – | – | –
2 | CNc1nc2c(s1)C[C@H]1[C@H]3Cc4ccc(O)cc4[C@@]1(CCN3CC1CC1)C2 | – | – | 1.3 | 27% | 85 | 0.084 | 0.14 | 0.43 | 25 | 0.52 | 5.1 | 2.5 | 76 | 1.7 | – | – | –
3 | Oc1ccc2c(c1)[C@@]13CCCC[C@H]1[C@@H](C2)N(CC1CCC1)CC3 [BUTORPHAN] | – | – | – | – | – | – | – | – | – | – | – | – | – | – | Dose-dependent effect | Toxic | Non-toxic
4 | Nc1nc2cc3c(cc2s1)C[C@@H]1[C@@H]2CCCC[C@]32CCN1CC1CC1 | – | – | – | inactive | – | – | – | – | – | – | – | – | – | – | – | – | –
5 | COc1ccc2c(c1)[C@]13CCN(CC4CC4)[C@H](C2)[C@@H]1Cc1sc(NC(C)=O)nc1C3 | – | – | 140 | inactive | 120 | 9 | 6.6 | 4.6 | 47 | 80 | 0.51 | 500 | 60 | 0.73 | – | – | –
6 | CNc1nc2c(s1)C[C@H]1[C@H]3Cc4ccc(OC)cc4[C@@]1(CCN3CC1CC1)C2 | – | – | 97 | inactive | 140 | 3.6 | 9.6 | 1.6 | 28 | 51 | 0.44 | 650 | 76 | 2.7 | – | – | –
7 | COc1ccc2c(c1)[C@]13CCN(CC4CC4)[C@H](C2)[C@@H]1Cc1sc(N)nc1C3 | – | – | 49 | inactive | 140 | 1.9 | 6.7 | 13 | 24 | 39 | 6.8 | 640 | 69 | 3.5 | – | – | –
